According to ChEMBL document CHEMBL1145864, “Synthesis and structure-activity relationship of a new series of COX-2 selective inhibitors: 1,5-diarylimidazoles” (J Med Chem, 2003):
pIC50: −log10 of the molar value.

How the values were obtained:
[1] = Half life of compound was determined at 1 mg/kg intravenous administration in rat; assay type: ADME, organism-based; set-up: dose 1 mg/kg, route intravenous; settings: in vivo
Rattus norvegicus [2] = assay: In vivo anti-inflammatory activity determined by rat carrageenan paw edema method at 10 mg/kg perorally; assay type: functional; settings: route oral
Rattus norvegicus [3] = assay: In vivo anti-inflammatory activity by air pouch model at 1 mg/kg perorally in rat.; assay type: functional; settings: route oral
How it was run: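 Rat air pouch: sterile air (20 mL) was injected subcutaneously, with 10 mL refills every 2 days. On day 7, 2 mL of 1% lambda-carrageenan in saline was injected into the pouch. Compound was given orally (suspension in 1% CMC/Tween-80, 10 mL/kg) 0.5 h before carrageenan. At 6 h, exudate was collected and centrifuged, and supernatant PGE2 was measured by ELISA.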

[4] = target: Prostaglandin G/H synthase 1 (Homo sapiens, UniProt P23219); assay type: cell-based, U-937
[5] = target: T1, Prostaglandin G/H synthase 2 (Homo sapiens) (UniProt P35354); settings: Blood; at 1 µM
T1 sequence (whole entry): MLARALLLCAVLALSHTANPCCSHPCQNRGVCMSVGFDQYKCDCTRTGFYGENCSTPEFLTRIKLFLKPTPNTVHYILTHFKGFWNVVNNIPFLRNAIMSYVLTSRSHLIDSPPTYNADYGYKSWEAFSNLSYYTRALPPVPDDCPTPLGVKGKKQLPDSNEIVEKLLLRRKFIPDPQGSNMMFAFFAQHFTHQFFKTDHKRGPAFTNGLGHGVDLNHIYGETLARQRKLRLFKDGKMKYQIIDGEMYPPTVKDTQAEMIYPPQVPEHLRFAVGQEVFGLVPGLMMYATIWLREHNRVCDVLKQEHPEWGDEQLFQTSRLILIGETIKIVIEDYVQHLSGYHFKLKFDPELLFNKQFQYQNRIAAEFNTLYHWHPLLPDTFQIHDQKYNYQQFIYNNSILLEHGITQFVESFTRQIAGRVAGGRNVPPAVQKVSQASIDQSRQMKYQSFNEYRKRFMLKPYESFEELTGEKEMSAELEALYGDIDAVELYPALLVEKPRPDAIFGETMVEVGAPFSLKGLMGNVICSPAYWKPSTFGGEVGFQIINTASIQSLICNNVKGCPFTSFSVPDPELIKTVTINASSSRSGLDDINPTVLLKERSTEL

[6] = target: T1, Prostaglandin G/H synthase 2 (Homo sapiens); settings: Blood; at 10 µM
Rattus norvegicus [7] = assay: In vivo inhibition of contralateral paw swelling after oral treatment for 28 days (1 mg/kg od) was determined by adjuvabt arthritis in rat; assay type: functional
How it was run: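 Lewis rats (140–170 g, 7 weeks) received 0.5 mg Mycobacterium butyricum in light mineral oil intradermally into the right hind foot pad; controls received incomplete adjuvant. Groups of 10 were dosed orally at 1 mg/kg daily for 28 days, starting on the day of injection. Left hind paw volume was measured plethysmographically at the end and expressed as % inhibition versus controls.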

Rattus norvegicus [8] = assay: Percentage of [51Cr]- secreted in feces was determined by fecal drug-induced bleeding method in rat at 100 mg/kg, bid for 4 days
Rattus norvegicus [9] = assay: In vivo analgesic activity of compound was determined by inflammatory hyperalgesia model at 3 mg/kg perorally in rat; assay type: functional; settings: route oral
How it was run: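 Male Sprague–Dawley rats received 1% carrageenan suspension (0.1 mL) into the right hind foot pad. Three hours later, compound (suspended in 1% Tween-80) was given by gavage. After 30 min, a heat stimulus was applied under the inflamed paw and withdrawal latency (s) recorded. The % inhibition of the stimulus-induced latency decrease was calculated relative to the untreated left paw.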

Prostaglandin G/H synthase 1, sequence (P23219 whole entry): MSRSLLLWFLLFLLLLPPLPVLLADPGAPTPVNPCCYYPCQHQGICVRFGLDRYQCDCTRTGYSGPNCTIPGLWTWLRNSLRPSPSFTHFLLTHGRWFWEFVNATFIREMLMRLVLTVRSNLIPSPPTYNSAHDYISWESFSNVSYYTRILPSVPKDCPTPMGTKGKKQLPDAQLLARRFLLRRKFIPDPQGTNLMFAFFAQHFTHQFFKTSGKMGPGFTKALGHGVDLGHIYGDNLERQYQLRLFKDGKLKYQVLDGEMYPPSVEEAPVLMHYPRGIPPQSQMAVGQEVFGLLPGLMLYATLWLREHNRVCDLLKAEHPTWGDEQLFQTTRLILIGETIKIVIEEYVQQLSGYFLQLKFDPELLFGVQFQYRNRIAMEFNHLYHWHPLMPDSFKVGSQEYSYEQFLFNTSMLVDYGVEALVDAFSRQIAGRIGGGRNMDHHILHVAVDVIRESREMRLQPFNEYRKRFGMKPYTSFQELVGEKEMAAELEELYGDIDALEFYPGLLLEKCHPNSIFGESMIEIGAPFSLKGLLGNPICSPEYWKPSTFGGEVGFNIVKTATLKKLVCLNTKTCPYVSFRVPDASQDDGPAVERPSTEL

| Structure (SMILES) | half-life [1] | inhibition in vivo at 10 mg/kg (Rattus norvegicus [2]) | inhibition in vivo at 1 mg/kg (Rattus norvegicus [3]) | pIC50 [4] | inhibition [5] | inhibition [6] | Inhibition (Rattus norvegicus [7]) | Cr secretion (Rattus norvegicus [8]) | inhibition in vivo at 3 mg/kg (Rattus norvegicus [9]) |
| --- | --- | --- | --- | --- | --- | --- | --- | --- | --- |
| Cc1ccc(-c2c(Cl)ncn2-c2ccc(S(N)(=O)=O)cc2)cc1 | 5.2 h | 32.6% | 62.3% | 5.57 | 76.1% | 100% |  |  |  |
| Cc1ncn(-c2ccc(S(C)(=O)=O)cc2)c1-c1ccc(F)cc1 |  |  | 45% | < 5.00 | 34.5% | 86.5% |  |  |  |
| CS(=O)(=O)c1ccc(-c2cnc(Br)n2-c2ccc(F)cc2)cc1 |  | 40.4% | 35.5% | < 5.00 | 56.2% | 92.8% |  |  |  |
| COc1ccc2c(c1)c(CC(=O)O)c(C)n2C(=O)c1ccc(Cl)cc1 [INDOMETHACIN] |  | 66.2% |  |  |  |  | 94% | 7.5% |  |
| COc1ccc(-c2c(Cl)ncn2-c2ccc(S(C)(=O)=O)cc2)cc1C |  | 21.4% | 75.6% | < 5.00 | 100% | 100% |  |  |  |
| NS(=O)(=O)c1ccc(-n2cnc(Cl)c2-c2ccccc2)cc1 | 2.9 h | 36.3% | 96.3% | 5.29 |  | 59.5% |  |  |  |
| CS(=O)(=O)c1ccc(-n2cnc(Cl)c2-c2ccc3c(c2)OCO3)cc1 | 3.5 h | 30.6% |  | < 5.00 | 60.5% | 100% |  |  | 69.9% |
| Cc1ccc(-c2cc(C(F)(F)F)nn2-c2ccc(S(N)(=O)=O)cc2)cc1 [CELECOXIB] |  | 35.7% | 93.4% |  |  |  | 89% | 0.7% | 86.7% |
| CS(=O)(=O)c1ccc(-n2cnc(Br)c2-c2ccc(F)cc2)cc1 |  |  | 91.4% | < 5.00 | 85.2% | 100% |  |  |  |
| Cc1ccc(-c2c(Cl)ncn2-c2ccc(S(C)(=O)=O)cc2)cc1 | 1.7 h | 21.6% | 65.5% | < 5.00 | 90.5% | 100% |  |  |  |
| CCN(CC)c1ccc(-c2c(Cl)ncn2-c2ccc(S(C)(=O)=O)cc2)cc1 |  | 24.2% | 64.1% | < 5.00 | 9.7% | 100% |  |  | 64.1% |
| CN(C)c1ccc(-c2c(Cl)ncn2-c2ccc(S(C)(=O)=O)cc2)cc1Cl | 1.2 h | 33.3% | 43% | 5.72 | 64.6% | 98.9% |  |  | 63.8% |
| CS(=O)(=O)c1ccc(C2=C(c3ccccc3)C(=O)OC2)cc1 [ROFECOXIB] |  | 33.3% | 95.3% |  | 84.1% | 100% | 87% | 0.6% | 83.4% |
| CCOc1ccc(-c2c(Cl)ncn2-c2ccc(S(N)(=O)=O)cc2)cc1 | 2.2 h | 29.2% | 98.9% | 5.66 |  |  | 97% | 0.5% | 82.8% |
| COc1cc(-c2c(Cl)ncn2-c2ccc(S(N)(=O)=O)cc2)ccc1F | 3.8 h | 14.3% | 58.9% | < 6.00 |  | 79.3% |  |  | 38% |
| Cc1ccc(-c2c(Cl)ncn2-c2ccc(S(C)(=O)=O)cc2)cc1F |  | 22.6% | 18.5% | < 5.00 | 75.1% | 100% |  |  |  |
| CSc1ccc(-c2c(Cl)ncn2-c2ccc(S(C)(=O)=O)cc2)cc1 |  | 21.7% |  | 6.05 | 49% | 88.5% |  |  |  |
| CS(=O)(=O)c1ccc(-n2cnc(Cl)c2-c2ccncc2)cc1 |  | 31.7% | 50.2% | < 5.00 | 54.5% | 82.4% |  |  | 69.4% |
| COc1cc(-c2c(Cl)ncn2-c2ccc(S(C)(=O)=O)cc2)ccc1F |  | 25% | 15.1% | < 5.00 | 97.4% | 92.6% |  |  | 20.4% |
| CS(=O)(=O)c1ccc(-c2cnc(Cl)n2-c2ccc(F)cc2)cc1 |  | 20.4% | 55.2% | < 5.00 | 85.6% | 100% |  |  |  |
| COc1ccc(-c2c(Cl)ncn2-c2ccc(S(C)(=O)=O)cc2)cc1Cl | 3.6 h | 31.4% | 71.1% | < 5.00 | 84.1% | 100% |  |  | 66.6% |
| CCOc1ccc(-c2c(Cl)ncn2-c2ccc(S(N)(=O)=O)cc2)cc1Cl |  | 18.5% |  | 4.81 | 26.8% | 99.9% |  |  |  |
| NS(=O)(=O)c1ccc(-n2cnc(Cl)c2-c2ccc(Cl)nc2)cc1 |  | 18.1% |  | < 5.00 | 19.6% | 97.6% |  |  |  |
| CS(=O)(=O)c1ccc(-n2cnc(Cl)c2-c2ccccc2)cc1 | 17 h | 29.2% | 83.2% | < 5.00 | 82.6% | 96% |  |  |  |
| NS(=O)(=O)c1ccc(-n2cnc(Cl)c2-c2ccc(F)cc2)cc1 | 17 h | 38.6% | 93.2% | 5.51 |  | 61.4% |  |  |  |
| CCOc1ccc(-c2c(Cl)ncn2-c2ccc(S(C)(=O)=O)cc2)cc1 |  | 16.3% |  | < 5.00 | 100% | 100% |  |  |  |
